For experiment [1], the system named is Plasmodium falciparum. Nature of the experiment: Antiplasmodial activity against chloroquine-sensitive Plasmodium falciparum D10 after 72 hrs by LDH assay. The experiment is classed as functional, organism-based. The note with it: D10, 72 h. An outline of the steps:
(§1)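 P. falciparum grown in human A+ red cells at 5% hematocrit in RPMI 1640 with 1% AlbuMaxII, 0.01% hypoxanthine, 20 mM Hepes and 2 mM glutamine, at 37 °C under 1% O2/5% CO2/94% N2. Compounds dissolved in water or DMSO and diluted in medium. Growth read by pLDH. Values are mean ± SD of three experiments run in duplicate.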

The test system of experiment [2] is Plasmodium falciparum. In words: Antiplasmodial activity against chloroquine-resistant Plasmodium falciparum W2 after 72 hrs by LDH assay. The experiment is classed as functional, organism-based. The note with it: W2, 72 h. An outline of the steps: as §1

The structures appear in SMILES notation.

Broadly, the IC50 is the concentration that inhibits the measured activity by half. A high value points to weaker potency in that assay.

Consider `CC(=O)O[C@@H]1C[C@H]2C(C)(C)C(=O)C=C[C@]2(C)[C@H]2CC[C@]3(C)C(=CC(=O)[C@H]3c3ccoc3)[C@@]21C` [AZADIRADIONE], for which the values for the 50% inhibitory concentration (IC50) with Plasmodium falciparum [1] and in the experiment with Plasmodium falciparum [2] were 5.96 µM and 3400 nM, respectively.

Consider `CC(=O)O[C@@H]1C[C@H]2C(C)(C)C(=O)C=C[C@]2(C)[C@H]2CC[C@]3(C)C(=CC[C@H]3c3ccoc3)[C@@]21C` [AZADIRONE], for which the IC50 in the experiment with Plasmodium falciparum [1] is 1.63 µM; in the experiment on Plasmodium falciparum [2] it was 1210 nM. `CC1(C)C(=O)C=C[C@]2(C)[C@H]3CC[C@@]4(C)[C@H](c5ccoc5)OC(=O)[C@H]5O[C@]54[C@]3(C)[C@H](O)C[C@@H]12` [DEACETYLGEDUNIN]: the concentration for half-maximal inhibition (IC50) with Plasmodium falciparum [1] came to 5.14 µM; in the experiment with Plasmodium falciparum [2] it was 3290 nM. The like results for `CC(=O)O[C@@H]1C[C@H]2C(C)(C)C(=O)C=C[C@]2(C)[C@H]2CC[C@]3(C)C(=CC(=O)[C@H]3[C@@H]3COC(O)C3)[C@@]21C` (some centres undefined) [DESMETHYLLIMOCIN B] were, in that order, 4.8 µM and 2590 nM. Regarding `CC(=O)O[C@@H]1C[C@H]2C(C)(C)C(=O)C=C[C@]2(C)[C@H]2CC[C@@]3(C)[C@H](c4ccoc4)C(=O)[C@H]4O[C@]43[C@@]21C` [EPOXYAZADIRADIONE], the IC50 in the experiment with Plasmodium falciparum [1] is 3.3 µM; in the experiment with Plasmodium falciparum [2], 2160 nM. For the compound `CC(=O)O[C@@H]1C[C@H]2C(C)(C)C(=O)C=C[C@]2(C)[C@H]2CC[C@@]3(C)[C@H](c4ccoc4)OC(=O)[C@H]4O[C@]43[C@@]21C` [GEDUNIN], it took 1310 nM to reach half-maximal inhibition with Plasmodium falciparum [2] (IC50). For `CC(=O)O[C@H]1CC(=O)C(C)(C)[C@@H]2C[C@@H](OC(C)=O)[C@@]3(C)C4=CC[C@@H]([C@@H]5COC(O)C5)[C@]4(C)CC[C@@H]3[C@@]12C` (some centres undefined) [NEEMFRUITIN A], the figures for the IC50 with Plasmodium falciparum [1] and with Plasmodium falciparum [2] were 2.82 µM and 1740 nM, respectively. Turning to `CC(=O)O[C@H]1O[C@@H]([C@@H]2OC2(C)C)C[C@H]1[C@@H]1CC=C2[C@]3(C)[C@H](O)C[C@H]4C(C)(C)C(=O)C=C[C@]4(C)[C@H]3CC[C@]21C` [NEEMFRUITIN B], the IC50 with Plasmodium falciparum [1] was 9.49 µM; in the experiment with Plasmodium falciparum [2], 9980 nM. Consider `CC(=O)O[C@@H]1C[C@H]2C(C)(C)C(=O)C=C[C@]2(C)[C@H]2CC[C@]3(C)C(=CC[C@H]3[C@H]3CO[C@@H]([C@H](O)C(C)(C)O)C3)[C@@]21C` [PROTOXYLOCARPIN G], for which the IC50 in the experiment with Plasmodium falciparum [1] was found to be 5 µM; with Plasmodium falciparum [2], 2400 nM. The matching figures for `CC(=O)O[C@@H]1C[C@H]2C(C)(C)C(=O)C=C[C@]2(C)[C@H]2CC[C@]3(C)C(=CC[C@H]3[C@H]3COC(O)(C(C)(C)O)[C@H](O)C3)[C@@]21C` (some centres undefined) [SPICATIN]: 5.4 µM and 2740 nM.

The values are drawn from ChEMBL document CHEMBL1212893, “Antiplasmodial triterpenoids from the fruits of neem, Azadirachta indica” (J Nat Prod, 2010).
